Source: ChEMBL document CHEMBL1136963, “Sesterterpenes as tubulin tyrosine ligase inhibitors. First insight of structure-activity relationships and discovery of new lead” (J Med Chem, 2009)
Active and inactive are the calls of the source. No cut-off for these calls is given here.

Assays:
[1] = system: J774.A1; assay: Cytotoxicity against mouse J774A1 cells up to >100 uM after 24 to 48 hrs by MTT assay; assay type: functional, cell-based
[2] = system: MCF7; assay: Cytotoxicity against human MCF7 cells up to >100 uM after 24 to 48 hrs by MTT assay; assay type: functional, cell-based
[3] = system: HEK293; assay: Cytotoxicity against HEK293 cells up to >100 uM after 24 to 48 hrs by MTT assay; assay type: functional, cell-based; details: Homo sapiens
[4] = molecular target: Albumin (Bos taurus, UniProt P02769); assay: Binding affinity to bovine serum albumin by surface plasmon resonance; assay type: ADME; details: cattle, isolated protein
Procedure, shortened: (§1)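 Biacore SPR. TTL and BSA each amine-coupled (100 µg/mL in 10 mM sodium acetate, pH 5.0) to 8-12 kRU, with an unmodified reference surface. Running buffer 10 mM NaH2PO4, 150 mM NaCl, 0.5% DMSO, pH 7.4. Five-point 2-fold series, typically 0.05-10 µM, in triplicate. 25 °C, 50 µL/min, 60 s association, 200 s dissociation. Double-referenced. KD fitted from at least 10 curves.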

[5] = molecular target: T1, Tubulin--tyrosine ligase (Homo sapiens, UniProt Q8NG68); assay: Binding affinity to TTL by surface plasmon resonance; procedure, shortened: as §1
T1 sequence (Q8NG68 whole entry): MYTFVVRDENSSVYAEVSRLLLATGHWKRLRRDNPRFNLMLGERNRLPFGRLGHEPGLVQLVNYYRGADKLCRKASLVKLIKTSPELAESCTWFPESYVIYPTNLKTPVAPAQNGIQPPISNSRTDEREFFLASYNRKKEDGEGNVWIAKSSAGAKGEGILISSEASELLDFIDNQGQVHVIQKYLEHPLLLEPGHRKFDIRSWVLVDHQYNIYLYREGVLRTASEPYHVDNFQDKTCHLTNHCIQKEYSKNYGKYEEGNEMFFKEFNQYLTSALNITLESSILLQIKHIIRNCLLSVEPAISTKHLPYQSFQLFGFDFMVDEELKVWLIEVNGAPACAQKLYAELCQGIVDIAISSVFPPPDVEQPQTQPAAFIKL

[6] = molecular target: T2, Tubulin--tyrosine ligase (Homo sapiens) (UniProt Q8NG68); assay: Inhibition of TTL in human MCF7 cells assessed as increase in delta2-tubulin level at 100 uM after 24 to 48 hrs by Western blot; assay type: cell-based
T2 sequence (whole entry): T1 sequence (Q8NG68 whole entry)
Procedure, shortened: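 MCF-7 cells were grown in DMEM with 10% FBS at 37 °C, 5% CO2, seeded at 4 × 10^5 per well, and treated 24 h later with or without 100 µM compound for 24 and 48 h. NP-40 lysates (20 µg protein, Bradford) were run on 10% SDS-PAGE and blotted. Membranes were probed overnight at 4 °C with rabbit polyclonal anti-Δ2-α-tubulin.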

Albumin, sequence (P02769 whole entry): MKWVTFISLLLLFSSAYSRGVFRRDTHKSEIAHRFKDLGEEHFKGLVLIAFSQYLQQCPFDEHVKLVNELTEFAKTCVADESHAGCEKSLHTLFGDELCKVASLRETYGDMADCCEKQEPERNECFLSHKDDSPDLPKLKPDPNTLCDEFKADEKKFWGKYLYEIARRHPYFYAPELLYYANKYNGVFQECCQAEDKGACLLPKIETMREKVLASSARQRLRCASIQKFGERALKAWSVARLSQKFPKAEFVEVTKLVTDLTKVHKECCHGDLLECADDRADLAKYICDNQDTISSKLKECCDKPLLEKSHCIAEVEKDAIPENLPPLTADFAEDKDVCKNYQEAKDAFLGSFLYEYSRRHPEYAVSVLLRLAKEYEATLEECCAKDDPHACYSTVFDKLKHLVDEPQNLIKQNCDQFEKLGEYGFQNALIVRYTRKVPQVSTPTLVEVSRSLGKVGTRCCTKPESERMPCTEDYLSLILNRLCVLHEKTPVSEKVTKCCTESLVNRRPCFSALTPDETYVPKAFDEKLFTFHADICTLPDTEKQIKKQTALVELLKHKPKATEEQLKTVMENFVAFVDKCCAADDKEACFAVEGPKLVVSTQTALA

Activity [4] | Kd [5] [nM] | Activity [6] | SMILES | Activity [1] | Activity [2] | Activity [3]
Not Active |  |  | CC1=CC(=O)O[C@@H]1[C@@H](O)/C=C(\C)CC[C@@H]1[C@@]2(C)CCCC(C)(C)[C@@H]2[C@@H](O)C[C@@]1(C)O | inactive | inactive | inactive
Not Active | 3000 |  | CC1=CC(=O)O[C@@H]1[C@@H](O)/C=C(\C)CC[C@@H]1[C@@]2(C)CCC[C@@](C)(C(=O)O)[C@@H]2[C@@H](O)C[C@@]1(C)O | inactive | inactive | inactive
Not Active |  |  | C=C(CC[C@@H]1[C@@]2(C)CCC[C@@](C)(C=O)[C@@H]2[C@@H](O)C[C@@]1(C)O)[C@@H](O)[C@@H](O)C1OC(=O)C=C1C (stereo not given in full) | inactive | inactive | inactive
Not Active |  |  | CC1=CC(=O)O[C@@H]1[C@@H](O)/C=C(\C)CC[C@@H]1[C@@]2(C)CCC[C@@]3(C)CO[C@@H](C[C@@]1(C)O)[C@@H]32 | inactive | inactive | inactive
Not Active | 150 |  | CC1=CC(=O)O/C1=C\C=C(/C)CC[C@@H]1[C@@]2(C)CCC[C@@]3(C)C(=O)O[C@@H](C[C@@]1(C)O)[C@H]23 | inactive | inactive | inactive
Not Active | 3300 |  | C=C1C[C@H](O)[C@@H]2[C@](C)(CCC[C@@]2(C)C=O)[C@H]1CC/C(C)=C/[C@H](O)[C@H]1OC(=O)C=C1C | inactive | inactive | inactive
Not Active | 480 |  | CC1=CC(=O)O/C1=C\C=C(/C)CC[C@@H]1[C@@]2(C)CCC[C@@]3(C)C(O)O[C@@H](C[C@@]1(C)O)[C@H]23 (stereo not given in full) | inactive | inactive | inactive
 |  |  | C=C(CC[C@@H]1[C@@]2(C)CCC[C@@](C)(CO)[C@@H]2[C@@H](O)C[C@@]1(C)O)[C@@H](O)[C@@H](O)C1OC(=O)C=C1C (stereo in doubt; 23) [listing 1 of 2 here] | inactive | inactive | inactive
Not Active | 4700 |  | CC1=CC(=O)O[C@@H]1[C@@H](O)/C=C(\C)CC[C@@H]1[C@@]2(C)CCC[C@@](C)(CO)[C@@H]2[C@@H](O)C[C@@]1(C)O | inactive | inactive | inactive
Not Active | 210000 | Active | CC1=CC(=O)O[C@@H]1[C@@H](O)/C=C(\C)CC[C@@H]1[C@@]2(C)CCC[C@]3(C)[C@@H]2[C@H](C[C@@]1(C)O)O[C@@H]3O | inactive | inactive | inactive
Not Active | 200 |  | CC1=CC(=O)O/C1=C\C=C(/C)CC[C@@H]1[C@@]2(C)CCC[C@@](C)(C=O)[C@@H]2[C@@H](O)C[C@@]1(C)O | inactive | inactive | inactive
Not Active | 73 |  | CCO[C@H]1O[C@H]2C[C@@](C)(O)[C@H](CC/C(C)=C/C[C@H]3OC(=O)C=C3C)[C@@]3(C)CCC[C@]1(C)[C@H]23 | inactive | inactive | inactive
Not Active |  |  | C=C(CC[C@@H]1[C@@]2(C)CCC[C@@](C)(CO)[C@@H]2[C@@H](O)C[C@@]1(C)O)[C@@H](O)[C@@H](O)C1OC(=O)C=C1C (stereo in doubt; 23) [listing 2 of 2 here] |  |  | 
Not Active | 110 |  | CC1=CC(=O)O/C1=C\C=C(/C)CC[C@@H]1[C@@]2(C)CCC[C@@](C)(CO)[C@@H]2[C@@H](O)C[C@@]1(C)O | inactive | inactive | inactive
Not Active | 960 |  | CCO[C@H]1O[C@H]2C[C@@](C)(O)[C@H](CC/C(C)=C/[C@H](O)[C@H]3OC(=O)C=C3C)[C@@]3(C)CCC[C@]1(C)[C@H]23 | inactive | inactive | inactive
Not Active | 7 |  | CC1=CC(=O)OC1C/C=C(\C)CC[C@@H]1[C@@]2(C)CCC[C@@](C)(C(=O)O)[C@@H]2[C@@H](O)C[C@@]1(C)O (stereo not given in full) | inactive | inactive | inactive
Not Active | 93 |  | CC1=CC(=O)O/C1=C\C=C(/C)CC[C@@H]1[C@@]2(C)CCC[C@@](C)(C(=O)O)[C@@H]2[C@@H](O)C[C@@]1(C)O | inactive | inactive | inactive
Not Active | 72 |  | CC1=CC(=O)O[C@@H]1C/C=C(\C)CC[C@@H]1[C@@]2(C)CCC[C@@](C)(CO)[C@@H]2[C@@H](O)C[C@@]1(C)O | inactive | inactive | inactive
Not Active | 2000 |  | C=C1C[C@H](O)[C@H]2[C@](C)(CO)CCC[C@]2(C)[C@H]1CC/C(C)=C/[C@H](O)[C@H]1OC(=O)C=C1C | inactive | inactive | inactive
 |  |  | C=C(CC[C@@H]1[C@@]2(C)CCC[C@@](C)(CO)[C@@H]2[C@@H](O)C[C@@]1(C)O)[C@@H](O)[C@@H](O)C1OC(=O)C=C1C (stereo in doubt; 22) | inactive | inactive | inactive
Not Active | 810 |  | CC1=CC(=O)O[C@@H]1C/C=C(\C)CC[C@@H]1[C@@]2(C)CCC[C@@](C)(C=O)[C@@H]2[C@@H](O)C[C@@]1(C)O | inactive | inactive | inactive
Not Active | 8700 |  | C=C1C[C@@H]2OC[C@]3(C)CCC[C@](C)([C@H]1CC/C(C)=C/C[C@H]1OC(=O)C=C1C)[C@@H]23 | inactive | inactive | inactive
Not Active |  | Active | CC1=CC(=O)O[C@@H]1[C@@H](O)/C=C(\C)CC[C@@H]1[C@@]2(C)CCC[C@@]3(C)C(=O)O[C@@H](C[C@@]1(C)O)[C@H]23 | inactive | inactive | inactive
Not Active | 6200 |  | COC(=O)[C@]1(C)CCC[C@@]2(C)[C@H]1[C@@H](O)C[C@@](C)(O)[C@@H]2CC/C(C)=C/[C@H](O)[C@H]1OC(=O)C=C1C | inactive | inactive | inactive
Not Active | 3000 |  | CC1=CC(=O)O[C@@H]1[C@@H](O)/C=C(\C)CC[C@@H]1[C@@]2(C)CCC[C@@](C)(C=O)[C@@H]2[C@@H](O)C[C@@]1(C)O | inactive | inactive | inactive
